According to ChEMBL document CHEMBL4689842, “EUbOPEN Chemogenomics Library wave 1” (2021):

Tested on: Fibroblast
Assay: Multiplex assay against human fibroblast
Type: toxicity, cell-based
In short: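 Cells were classed with CellPathfinder machine-learning gating, first as Hoechst high-intensity objects or normal cells, then (normal cells) as healthy, pyknosed or fragmented nuclei, and finally (pyknosed cells) as mitotic or apoptotic. Staining of live cells at seeding used Hoechst33342, BioTracker Green Microtubule Cytoskeleton Dye, MitoTracker Red and Annexin V Alexa Fluor 680, with imaging on a CQ1 microscope at 37°C and 5% CO2 after compound addition. Tubulin, mitochondrial-mass and membrane-permeability phenotypes are per cents of healthy-nucleus cells.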

[1] = 12 h, 1 µM, compound concentration 1 uM, replicate 1
[2] = 12 h, 1 µM, compound concentration 1 uM, replicate 2
[3] = 12 h, 10 µM, compound concentration 10 uM, replicate 1
[4] = 12 h, 10 µM, compound concentration 10 uM, replicate 2
[5] = 24 h, 1 µM, compound concentration 1 uM, replicate 1
[6] = 24 h, 1 µM, compound concentration 1 uM, replicate 2
[7] = 24 h, 10 µM, compound concentration 10 uM, replicate 1
[8] = 24 h, 10 µM, compound concentration 10 uM, replicate 2
[9] = 48 h, 1 µM, compound concentration 1 uM, replicate 1
[10] = 48 h, 1 µM, compound concentration 1 uM, replicate 2
[11] = 48 h, 10 µM, compound concentration 10 uM, replicate 1
[12] = 48 h, 10 µM, compound concentration 10 uM, replicate 2

CCCCN(CC)c1nc(C)nc2c1c(C)cn2-c1c(C)cc(C)cc1C.Cl
Population Apoptotic (%) [1]: 63% | Population Fragmented Nuclei (%) [1]: 23% | Population Healthy Nuclei (%) [1]: 44% | Population Hoechst High Intensity Objects (%) [1]: 11% | Population Membrane Permeable-Phenotype (%) [1]: 27% | Population Mitochondria Different-Phenotype (%) [1]: 9% | Population Mitotic Cells (%) [1]: 36% | Population Normal (%) [1]: 88% | Population Pyknosed Nuclei (%) [1]: 31% | Population Tubulin-Different-Phenotype (%) [1]: 46% | Total Cell Count [1]: 108 | Population Apoptotic (%) [2]: 55% | Population Fragmented Nuclei (%) [2]: 13% | Population Healthy Nuclei (%) [2]: 77% | Population Hoechst High Intensity Objects (%) [2]: 3% | Population Membrane Permeable-Phenotype (%) [2]: 5% | Population Mitochondria Different-Phenotype (%) [2]: 8% | Population Mitotic Cells (%) [2]: 44% | Population Normal (%) [2]: 96% | Population Pyknosed Nuclei (%) [2]: 9% | Population Tubulin-Different-Phenotype (%) [2]: 14% | Total Cell Count [2]: 95 | Population Apoptotic (%) [3]: 57% | Population Fragmented Nuclei (%) [3]: 30% | Population Healthy Nuclei (%) [3]: 37% | Population Hoechst High Intensity Objects (%) [3]: 13% | Population Membrane Permeable-Phenotype (%) [3]: 32% | Population Mitochondria Different-Phenotype (%) [3]: 16% | Population Mitotic Cells (%) [3]: 42% | Population Normal (%) [3]: 86% | Population Pyknosed Nuclei (%) [3]: 31% | Population Tubulin-Different-Phenotype (%) [3]: 84% | Total Cell Count [3]: 76 | Population Apoptotic (%) [4]: 20% | Population Fragmented Nuclei (%) [4]: 9% | Population Healthy Nuclei (%) [4]: 83% | Population Hoechst High Intensity Objects (%) [4]: 6% | Population Membrane Permeable-Phenotype (%) [4]: 4% | Population Mitochondria Different-Phenotype (%) [4]: 55% | Population Mitotic Cells (%) [4]: 80% | Population Normal (%) [4]: 93% | Population Pyknosed Nuclei (%) [4]: 6% | Population Tubulin-Different-Phenotype (%) [4]: 19% | Total Cell Count [4]: 78 | Population Apoptotic (%) [5]: 57% | Population Fragmented Nuclei (%) [5]: 30% | Population Healthy Nuclei (%) [5]: 49% | Population Hoechst High Intensity Objects (%) [5]: 11% | Population Membrane Permeable-Phenotype (%) [5]: 21% | Population Mitochondria Different-Phenotype (%) [5]: 8% | Population Mitotic Cells (%) [5]: 42% | Population Normal (%) [5]: 88% | Population Pyknosed Nuclei (%) [5]: 20% | Population Tubulin-Different-Phenotype (%) [5]: 36% | Total Cell Count [5]: 107 | Population Apoptotic (%) [6]: 29% | Population Fragmented Nuclei (%) [6]: 13% | Population Healthy Nuclei (%) [6]: 70% | Population Hoechst High Intensity Objects (%) [6]: 5% | Population Membrane Permeable-Phenotype (%) [6]: 3% | Population Mitochondria Different-Phenotype (%) [6]: 6% | Population Mitotic Cells (%) [6]: 70% | Population Normal (%) [6]: 94% | Population Pyknosed Nuclei (%) [6]: 15% | Population Tubulin-Different-Phenotype (%) [6]: 7% | Total Cell Count [6]: 116 | Population Apoptotic (%) [7]: 73% | Population Fragmented Nuclei (%) [7]: 30% | Population Healthy Nuclei (%) [7]: 47% | Population Hoechst High Intensity Objects (%) [7]: 26% | Population Membrane Permeable-Phenotype (%) [7]: 14% | Population Mitochondria Different-Phenotype (%) [7]: 32% | Population Mitotic Cells (%) [7]: 26% | Population Normal (%) [7]: 73% | Population Pyknosed Nuclei (%) [7]: 21% | Population Tubulin-Different-Phenotype (%) [7]: 88% | Total Cell Count [7]: 97 | Population Apoptotic (%) [8]: 25% | Population Fragmented Nuclei (%) [8]: 8% | Population Healthy Nuclei (%) [8]: 80% | Population Hoechst High Intensity Objects (%) [8]: 4% | Population Membrane Permeable-Phenotype (%) [8]: 3% | Population Mitochondria Different-Phenotype (%) [8]: 54% | Population Mitotic Cells (%) [8]: 75% | Population Normal (%) [8]: 95% | Population Pyknosed Nuclei (%) [8]: 11% | Population Tubulin-Different-Phenotype (%) [8]: 21% | Total Cell Count [8]: 74 | Population Apoptotic (%) [9]: 50% | Population Fragmented Nuclei (%) [9]: 24% | Population Healthy Nuclei (%) [9]: 61% | Population Hoechst High Intensity Objects (%) [9]: 16% | Population Membrane Permeable-Phenotype (%) [9]: 13% | Population Mitochondria Different-Phenotype (%) [9]: 6% | Population Mitotic Cells (%) [9]: 50% | Population Normal (%) [9]: 83% | Population Pyknosed Nuclei (%) [9]: 14% | Population Tubulin-Different-Phenotype (%) [9]: 32% | Total Cell Count [9]: 118 | Population Apoptotic (%) [10]: 100% | Population Fragmented Nuclei (%) [10]: 26% | Population Healthy Nuclei (%) [10]: 71% | Population Hoechst High Intensity Objects (%) [10]: 6% | Population Membrane Permeable-Phenotype (%) [10]: 6% | Population Mitochondria Different-Phenotype (%) [10]: 4% | Population Mitotic Cells (%) [10]: 0% | Population Normal (%) [10]: 93% | Population Pyknosed Nuclei (%) [10]: 2% | Population Tubulin-Different-Phenotype (%) [10]: 46% | Total Cell Count [10]: 93 | Population Apoptotic (%) [11]: 75% | Population Fragmented Nuclei (%) [11]: 43% | Population Healthy Nuclei (%) [11]: 51% | Population Hoechst High Intensity Objects (%) [11]: 20% | Population Membrane Permeable-Phenotype (%) [11]: 13% | Population Mitochondria Different-Phenotype (%) [11]: 18% | Population Mitotic Cells (%) [11]: 25% | Population Normal (%) [11]: 79% | Population Pyknosed Nuclei (%) [11]: 4% | Population Tubulin-Different-Phenotype (%) [11]: 60% | Total Cell Count [11]: 104 | Population Apoptotic (%) [12]: 66% | Population Fragmented Nuclei (%) [12]: 46% | Population Healthy Nuclei (%) [12]: 50% | Population Hoechst High Intensity Objects (%) [12]: 12% | Population Membrane Permeable-Phenotype (%) [12]: 20% | Population Mitochondria Different-Phenotype (%) [12]: 10% | Population Mitotic Cells (%) [12]: 33% | Population Normal (%) [12]: 87% | Population Pyknosed Nuclei (%) [12]: 3% | Population Tubulin-Different-Phenotype (%) [12]: 89% | Total Cell Count [12]: 189
